test system: Nicotiana tabacum; experiment: Concentration at which 50% of maximum response of callus yield derived from Nicotiana tabacum var is obtained; type: functional
In short: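 Three Nicotiana tabacum callus pieces of ca. 10 mg fresh weight were placed per culture. E50 is the concentration giving 50% of maximal callus yield.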

Row | SMILES | Log 1/E50
1 | Cc1cccc(Nc2[nH]c(C)nc3nccc2-3)c1 | -1.12
2 | CCCCC(CC)CNc1[nH]c(C)nc2nccc1-2 (stereo unspecified) | -0.84
3 | Cc1nc(NCCc2ccccc2)c2cc[nH]c2n1 | -1.37
4 | Cc1nc(Nc2cccc(Br)c2)c2cc[nH]c2n1 | -0.8
5 | Cc1nc(Nc2cccc(I)c2)c2cc[nH]c2n1 | -0.73
6 | CCOCCNc1[nH]c(C)nc2nccc1-2 | -1.37
7 | Cc1nc(NCc2ccccc2)c2cc[nH]c2n1 [ROLODINE] | -0.72
8 | CC(C)=CCNc1[nH]c(C)nc2nccc1-2 | 0.08
9 | CCCCCNc1[nH]c(C)nc2nccc1-2 | -0.72
10 | Cc1nc(Nc2cccc(Cl)c2)c2cc[nH]c2n1 | -0.66

test system: Nicotiana tabacum; experiment: Inhibition of 50% growth of tobacco callus derived from Nicotiana tabacum var on medium with 0.05 uM kinetin but without anti-cytokinin; NR=not reached to the maximum growth within the concentration range tested; type: functional, organism-based
In short: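 Basal medium with 0.05 μM kinetin plus the test compound at a series of concentrations, pH 5.6 (1 N NaOH), autoclaved at 1.0 kg/cm² for 15 min. Three tobacco callus pieces of ca. 10 mg fresh weight were used per culture. I50 is the concentration giving 50% of the callus growth seen on kinetin medium without anticytokinin.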

Row | SMILES | Log 1/I50
11 | Cc1nc(NCCO)c2cc[nH]c2n1 | Not reached

From ChEMBL document CHEMBL1122230, “Quantitative aspects of the receptor binding of cytokinin agonists and antagonists” (J Med Chem, 1983)
